{"source": "ChEMBL document CHEMBL3856193", "about": "“Combretastatin A-4 analogues with benzoxazolone scaffold: Synthesis, structure and biological activity” (Eur J Med Chem, 2016)", "key": {"[1]": {"assay": "Growth inhibition of human EAhy926 cells measured after 72 hrs by MTT assay", "assay_type": "functional, cell-based", "conditions": "EA.hy 926, 72 h", "procedure,_shortened": "(§1)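 Cells seeded at 1 x 10^4/100 µL, treated 24 h later with drug diluted from 2 mmol/L DMSO stock (0.01% DMSO final), 72 h incubation. MTT added for 3 h at 37°C, formazan dissolved in 0.1 N HCl/isopropanol, OD read at 550/630 nm. Eight replicates per concentration, mean ± SD. IC50 from curve fitting. Cells kept at 37°C in humidified CO2.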"}, "[2]": {"assay": "Growth inhibition of human HepG2 cells measured after 72 hrs by MTT assay", "assay_type": "functional, cell-based", "conditions": "HepG2, 72 h", "procedure,_shortened": "as §1"}, "[3]": {"assay": "Growth inhibition of human K562 cells measured after 72 hrs by MTT assay", "assay_type": "functional, cell-based", "conditions": "K562, 72 h", "procedure,_shortened": "as §1"}, "[4]": {"assay": "Antiproliferative activity against mouse Colon 26 cells measured after 72 hrs by MTT assay", "assay_type": "functional, cell-based", "conditions": "Colon 26, 72 h", "procedure,_shortened": "(§2)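 Cells seeded at 1 × 10^4 per well and left 24 h, then exposed to graded compound concentrations (stock 2 mmol/L in DMSO, final DMSO 0.01% in medium) for 72 h at 37 °C in humidified CO2. MTT (5 mg/mL) added for 3 h; formazan dissolved in 0.1 N HCl/isopropanol and read at 550/630 nm. Eight replicate wells per concentration; IC50 from curve fitting.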"}, "[5]": {"organism": "Sus scrofa", "assay": "Inhibition of porcine brain tubulin polymerization at 50 uM measured every 1 min for 40 mins in presence of GTP"}, "[6]": {"tested_on": "HepG2", "assay": "Induction of apoptosis in human HepG2 cells assessed as increase in apoptotic cells at growth inhibitory IC50 measured after 48 hrs by Annexin V-FITC/propidium iodide staining-based flow cytometric analysis relative to control", "assay_type": "functional, cell-based"}, "[7]": {"assay": "Cell cycle arrest in human HepG2 cells assessed as accumulation of hypoploid sub-G1 cells at growth inhibitory IC50 measured after 72 hrs by propidium iodide-staining based FACS analysis", "assay_type": "functional"}, "[8]": {"assay": "Cell cycle arrest in human HepG2 cells assessed as accumulation in G2/M phase at growth inhibitory IC50 measured after 8 hrs by propidium iodide-staining based FACS analysis (reference value: 28%)", "assay_type": "functional", "set-up": "scale not given: the % may be the effect or the level left"}, "[9]": {"assay": "Cell cycle arrest in human HepG2 cells assessed as decrease in S phase at growth inhibitory IC50 measured after 24 hrs by propidium iodide-staining based FACS analysis", "assay_type": "functional"}, "[10]": {"tested_on": "HepG2", "assay": "Induction of apoptosis in human HepG2 cells assessed as necrotic cells at 0.11 uM measured after 48 hrs by Annexin V-FITC/propidium iodide staining-based flow cytometric analysis relative to control", "assay_type": "functional"}, "[11]": {"tested_on": "EA.hy 926", "assay": "Antiangiogenic activity against human EAhy926 assessed as inhibition of capillary tube formation at 0.11 uM after 72 hrs by matrigel assay", "assay_type": "functional", "procedure,_shortened": "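EA.hy 926 cells (4 x 10^4) plated onto Matrigel pre-set 30 min at 37°C in complete DMEM; after 24 h medium replaced by EBM2 alone (control) or EBM2 with 0.28 µM or 0.11 µM drug. Capillary tube formation followed by inverted microscopy up to 72 h.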"}, "[12]": {"tested_on": "EA.hy 926", "assay": "Induction of apoptosis in human EAhy926 cells assessed as necrotic cells at 0.11 uM measured after 48 hrs by Annexin V-FITC/propidium iodide staining-based flow cytometric analysis relative to control", "assay_type": "functional"}, "[13]": {"assay": "Cytostatic activity against human NHEK cells assessed as cell survival up to 25 uM measured after 72 hrs by MTT assay relative to control", "assay_type": "ADME, cell-based", "conditions": "read-out: Survival"}, "[14]": {"assay": "Cytostatic activity against human MCF7 cells assessed as cell survival up to 25 uM measured after 72 hrs by MTT assay relative to control", "assay_type": "functional"}, "[15]": {"assay": "Cell cycle arrest in human HepG2 cells assessed as decrease in accumulation of G2/M phase at growth inhibitory IC50 measured after 72 hrs by propidium iodide-staining based FACS analysis", "assay_type": "functional"}, "[16]": {"tested_on": "EA.hy 926", "assay": "Induction of apoptosis in human EAhy926 cells assessed as increase in apoptotic cells at growth inhibitory IC50 measured after 48 hrs by Annexin V-FITC/propidium iodide staining-based flow cytometric analysis relative to control", "assay_type": "functional, cell-based"}, "[17]": {"organism": "Sus scrofa", "assay": "Induction of porcine brain tubulin polymerization assessed as time required to reach maxium effect at 10 uM measured every 1 min for 40 mins in presence of GTP"}, "[18]": {"organism": "Sus scrofa", "assay": "Inhibition of porcine brain tubulin polymerization at 10 uM measured every 1 min for 40 mins in presence of GTP"}, "[19]": {"assay": "Cytostatic activity against human HaCaT cells assessed as cell survival up to 25 uM measured after 72 hrs by MTT assay relative to control", "assay_type": "functional"}, "[20]": {"assay": "Cytostatic activity against human MDA-MB-231 cells assessed as cell survival up to 25 uM measured after 72 hrs by MTT assay relative to control", "assay_type": "functional"}, "[21]": {"assay": "Cell cycle arrest in human HepG2 cells assessed as accumulation of cells with 4N DNA content at growth inhibitory IC50 measured after 24 hrs by propidium iodide-staining based FACS analysis relative to control", "assay_type": "functional", "set-up": "scale not given: the % may be the effect or the level left"}, "[22]": {"assay": "Cell cycle arrest in human HepG2 cells assessed as decrease in G0/G1 phase at growth inhibitory IC50 measured after 24 hrs by propidium iodide-staining based FACS analysis", "assay_type": "functional"}, "[23]": {"assay": "Antiproliferative activity against human MCF10A cells measured after 72 hrs by MTT assay", "assay_type": "cell-based", "conditions": "MCF-10A", "procedure,_shortened": "as §2"}, "[24]": {"assay": "Antiproliferative activity against CA-4-resistant human HT-29 cells measured after 72 hrs by MTT assay", "assay_type": "functional, cell-based", "conditions": "HT-29, 72 h", "procedure,_shortened": "as §2"}, "[25]": {"assay": "Antiproliferative activity against CA-4-resistant human A549 cells measured after 72 hrs by MTT assay", "assay_type": "functional, cell-based", "conditions": "A549, 72 h", "procedure,_shortened": "as §2"}, "[26]": {"assay": "Cell cycle arrest in human HepG2 cells assessed as >4N DNA content at growth inhibitory IC50 measured after 24 hrs by propidium iodide-staining based FACS analysis relative to control", "assay_type": "functional", "set-up": "scale not given: the % may be the effect or the level left"}, "[27]": {"assay": "Solubility of compound in water", "assay_type": "physicochemical", "conditions": "buffer"}}, "note": "Calls of active or inactive are those of the source. No cut-off for these calls is given here.", "data": [{"smiles": "COc1cc(/C=C\\c2cccc3c2oc(=O)n3C)cc(OC)c1OC", "values": [{"measurement": "IC50", "setting": "[1]", "result": 10.3, "unit": "µM"}, {"measurement": "IC50", "setting": "[2]", "result": 1.07, "unit": "µM"}, {"measurement": "IC50", "setting": "[3]", "result": 0.71, "unit": "µM"}]}, {"smiles": "COc1ccc(/C=C\\c2ccc3c(c2)oc(=O)n3C)cc1OC", "values": [{"measurement": "IC50", "setting": "[1]", "result": "> 50", "unit": "µM"}, {"measurement": "IC50", "setting": "[2]", "result": 38.3, "unit": "µM"}, {"measurement": "IC50", "setting": "[3]", "result": "> 50", "unit": "µM"}]}, {"smiles": "COc1cc(/C=C\\c2cccc3c2oc(=O)n3C)cc(OC)c1", "values": [{"measurement": "IC50", "setting": "[1]", "result": 9.53, "unit": "µM"}, {"measurement": "IC50", "setting": "[2]", "result": 4.25, "unit": "µM"}, {"measurement": "IC50", "setting": "[3]", "result": 0.95, "unit": "µM"}]}, {"smiles": "COc1ccc(/C=C\\c2cc(OC)c(OC)c(OC)c2)cc1O", "note": "[COMBRETASTATIN A4]", "values": [{"measurement": "IC50", "setting": "[4]", "result": 0.44, "unit": "µM"}, {"measurement": "inhibition", "setting": "[5]", "result": "Active"}, {"measurement": "Activity", "setting": "[6]", "result": "Active"}, {"measurement": "Activity", "setting": "[7]", "result": "Active"}, {"measurement": "IC50", "setting": "[1]", "result": 0.17, "unit": "µM"}, {"measurement": "Activity", "setting": "[8]", "result": 33, "unit": "%"}, {"measurement": "Activity", "setting": "[9]", "result": "Active"}, {"measurement": "Activity", "setting": "[10]", "result": 20, "unit": "%"}, {"measurement": "inhibition", "setting": "[11]", "result": "Active"}, {"measurement": "IC50", "setting": "[2]", "result": 0.11, "unit": "µM"}, {"measurement": "Activity", "setting": "[12]", "result": 20, "unit": "%"}, {"measurement": "viability at 72 h", "setting": "[13]", "result": 40, "unit": "%"}, {"measurement": "Survival", "setting": "[14]", "result": 35, "unit": "%"}, {"measurement": "Activity", "setting": "[15]", "result": "Active"}, {"measurement": "Activity", "setting": "[16]", "result": "Active"}, {"measurement": "IC50", "setting": "[3]", "result": "< 0.1", "unit": "µM"}, {"measurement": "TIME", "setting": "[17]", "result": 0.383, "unit": "h"}, {"measurement": "inhibition", "setting": "[18]", "result": "Active"}, {"measurement": "Survival", "setting": "[19]", "result": 15, "unit": "%"}, {"measurement": "Survival", "setting": "[20]", "result": 50, "unit": "%"}, {"measurement": "Activity", "setting": "[21]", "result": 77, "unit": "%"}, {"measurement": "Activity", "setting": "[22]", "result": "Active"}, {"measurement": "IC50", "setting": "[23]", "result": 1.17, "unit": "µM"}, {"measurement": "IC50", "setting": "[24]", "result": 2.61, "unit": "µM"}, {"measurement": "IC50", "setting": "[25]", "result": 3.01, "unit": "µM"}, {"measurement": "Activity", "setting": "[26]", "result": 9, "unit": "%"}]}, {"smiles": "COc1cc(/C=C\\c2cccc3oc(=O)n(C)c23)cc(OC)c1OC", "values": [{"measurement": "IC50", "setting": "[1]", "result": 14.8, "unit": "µM"}, {"measurement": "IC50", "setting": "[2]", "result": 19, "unit": "µM"}, {"measurement": "IC50", "setting": "[3]", "result": 10.1, "unit": "µM"}]}, {"smiles": "COc1ccc(/C=C\\c2cccc3c2oc(=O)n3C)cc1OC", "values": [{"measurement": "IC50", "setting": "[1]", "result": "> 50", "unit": "µM"}, {"measurement": "IC50", "setting": "[2]", "result": 30.2, "unit": "µM"}, {"measurement": "IC50", "setting": "[3]", "result": "> 50", "unit": "µM"}]}, {"smiles": "COc1cc(/C=C\\c2ccc3oc(=O)n(C)c3c2)cc(OC)c1OC", "values": [{"measurement": "IC50", "setting": "[1]", "result": "> 50", "unit": "µM"}, {"measurement": "IC50", "setting": "[2]", "result": 39.7, "unit": "µM"}, {"measurement": "IC50", "setting": "[3]", "result": "> 50", "unit": "µM"}]}, {"smiles": "COc1ccc(/C=C\\c2cc(OC)c(OC)c(OC)c2)cc1N.Cl", "values": [{"measurement": "solubility", "setting": "[27]", "result": "Soluble"}]}]}
